In data set [1] the test system is PTH secretion from parathyroid glands. Nature of the data set: Ex vivo parathyroid gland culture: PTH secretion and Ca2+ set-point. The format is cell-based, mouse. In a few lines: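 Glands from 4-week-old wild-type C57/B6 mice, incubated sequentially with rising test compound (0.01 nM–50 µM) at 0.75 mM [Ca2+]e for dose-response. For set-point, 50 or 500 nM compound under rising [Ca2+]e. PTH secretion rate per gland per hour was normalized between vehicle basal rate (0.5 mM) and rate at 3.0 mM. Set-point is the [Ca2+]e suppressing 50% of Ca-suppressible secretion. n = 8 gland groups, mean ± SEM.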

The test system of data set [2] is serum PTH. Nature of the data set: Serum PTH after subcutaneous injection. The format is in vivo, C57/B6 mice. The conditions noted are these: WT B6 mice. In a few lines:
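Wild-type B6 mice given subcutaneous injections. Serum PTH was followed over 8 h after 1 mg/kg or 10 mg/kg. Dose comparison used serum PTH sampled 30 min after injection at several doses. n = 10 mice per dose, n = 5 at 10 mg/kg. Reference compound doses were corrected for molecular weight to match molar amounts. Unpaired Student's t-test.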

The conditions of data set [3]: plasma, 3 mg/kg subcutaneous, CD-1 mice.
The conditions of data set [4]: for duration of significantly lowered serum calcium / lowest level of serum calcium: 3 mg/kg subcutaneous; for lowest level of serum calcium: from 2.2 mM.
Data set [5] can be described thus: in vivo. The conditions noted are these: male, CD-1, mouse, sc, 3 mg/kg.
Where [6] appears, read: 1 mg/kg (3.1 µmol/kg, equimolar) subcutaneous.

pIC50: −log10 of the molar value. Where two headings read alike, the source gives them in different places.

For the compound `C[C@@H](NCCCc1cccc(C(F)(F)F)c1)c1cccc2ccccc12` [cinacalcet], the “calcium set point for PTH secretion” value in data set [1] (PAM at 50 nM, vehicle 1.47 mM) was 1.23 mM; in data set [1] (PAM at 500 nM, vehicle 1.5 mM) it was ~ 0.94 mM. The “suppression of PTH secretion (serum PTH)” value in data set [2] (setting [6]) is listed as “less effective”; in data set [2] (10 mg/kg (31 µmole/kg) subcutaneous) it was “fully suppress”. Also, the values for the Cmax in data set [3] and in data set [5] were 150 nM and 58.9 ng/mL, respectively. The “time of Cmax” value in data set [3] was 15 min. Besides, the “duration of significantly lowered serum calcium” value in data set [4] is on record as “more than 8 hrs”. The “lowest level of serum calcium” value in data set [4] is recorded as 1.7 mM.
Consider `C[C@@H](N[C@H]1CCN(c2ccc(CC(=O)O)cc2)C1)c1cccc2ccccc12` [evocalcet], for which the pIC50 in data set [1] (Mus musculus, read-out: IC50 in suppressing PTH secretion) is 6.00. The “calcium set point for PTH secretion” value in data set [1] (PAM at 50 nM, vehicle 1.47 mM) is 1 mM; in data set [1] (PAM at 500 nM, vehicle 1.5 mM), 0.76 mM. The “suppression of PTH secretion (serum PTH)” value in data set [2] (setting [6]) is given as “fully suppress”. Besides, the “time of Cmax” value in data set [3] amounted to 60 min. For the same compound, the hypocalcemic action entry in data set [4] (3.1 µmol/kg (~1 mg/kg) subcutaneous) was “particularly robust”. Besides, in data set [4], the “duration of significantly lowered serum calcium” value is given as “more than 8 hrs”. Further, the “lowest level of serum calcium” value in data set [4] is given as 1.6 mM.

Broadly, the Cmax is the peak of the concentration-time curve. As a reminder, the pIC50 is −log10 of the IC50, conventionally taken in molar units.
